Screens from PubChem BioAssay.
STAT3 inh – STAT3 signaling inhibition; U3A cells, IL-6 STAT3-luciferase reporter, luminescence; host cell line lacks STAT1; inhibition, % at 5.5 µM; 190,000 compounds, 0.89% hits;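 active = inhibition above the mean inhibition across all screened compounds plus 3 SD, cut at about 44% in these data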;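 also: 0% = DMSO only wells and 100% = 100 µM nifuroxazide control wells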
STAT3 act-1 – increases IL-6 driven STAT3 reporter signal; activation (% of control), % at 5.6 µM; 190,000 compounds, 0.91% hits; U3A cells, IL-6 STAT3-luciferase reporter, luminescence; 100% = signal with IL-6 EC80 alone; AID 871;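 active = activation above the screen-wide mean of compound activation plus 3 SD, cut at about 130% in these data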;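 also: 0% = background luminescence of wells with medium and substrate only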
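Material: STAT1-lacking human U3A cells, STAT3 luciferase reporter | Benchmarks: IL-6-only wells as 100% reference | Probe or stimulus: IL-6 (33 ng/mL) | Timing: Compound 1 h, then IL-6 6 h at 37 °C | Detection: Luminescence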
NF-kB neuron act – compounds increasing NF-kB expression in human neuronal cells; NF-kB reporter expression; active compounds read high; fold change at 12.5 µM; 190,000 compounds, 1.6% hits; AID 1239; in the data active = fold change above about 3.3
STAT1 act-1 – increases IFN-gamma driven STAT1 reporter signal | activation (% of control), % at 5.5 µM | AID 932 | NIH 3T3 STAT1-luciferase reporter, luminescence; 100% = IFN-gamma alone, no compound | 200,000 compounds, 2.6% hits;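 active = activation above the screen-wide mean activation plus 3 SD, cut at about 130% in these data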;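 also: raw ratio to IFN-gamma control signal so 100% means no change and 0% no light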
STAT1 inh – reduces IFN-gamma driven STAT1 reporter signal; NIH 3T3 STAT1-luciferase reporter, luminescence; inhibition, % at 5.5 µM; 200,000 compounds, 0.35% hits; AID 920;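 active = inhibition above a set limit, the mean inhibition across all tested compounds plus 3 SD, cut at about 34% in these data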;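 also: 0% = IFN-gamma with DMSO and 100% = IFN-gamma with 300 µM nifuroxazide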
APP 5'UTR act – APP 5'UTR luciferase reporter activation | activation, % at 2 µM | SH-SY5Y APP 5'UTR luciferase reporter, luminescence; zero percent = DMSO vehicle wells | 190,000 compounds, 1% hits;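 active = activation above a set limit, based on mean plus 3 SD of controls, cut at about 140% in these data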
STAT3 act-2 – STAT3 activation, confirmation assay; shares compounds with STAT3 act-1; U3A STAT3-luciferase reporter, IL-6 potentiation, luminescence; U3A cells lack STAT1; 100 means same as IL-6 alone; potentiation (% of control), % at 5.7 µM; 1,200 compounds, 64% hits;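 active = percent activation of the STAT3 luciferase reporter above a set limit taken from the earlier primary screen, cut at about 130% in these data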;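 also: 0% = background signal of medium plus substrate and 100% = median of IL-6 with DMSO wells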
NFkB act 2 – counter-screen for STAT3 activators: NF-kappaB activation. activation (% of control), % at 5.7 µM. human cells, NF-kappaB reporter activation. shares compounds with STAT3 act-1. 1,200 compounds, 11% hits; in the data active = activation above about 120%;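 also: reporter induced by TNF-alpha stimulation; 100% = median of stimulated DMSO wells and 0% = no signal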
STAT1 act-2 – STAT1 activation in STAT3 activator counter-screen | shares compounds with STAT3 act-1 | NIH 3T3 STAT1-luciferase reporter, IFN-gamma, luminescence | activation (% of control), % at 5.7 µM | 1,200 compounds, 13% hits;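 active = activation above the solvent-only control well mean plus 3 SD, set per screening run, cut at about 120% in these data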;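 also: 100% = IFN-gamma with DMSO median signal so 100% means no change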
An asterisk follows results filed as active; x = not tested or not shown. A selection: hits, their analogues and other compounds. The true share with any hit is near 5.1%.

SMILES | STAT3 inh | STAT3 act-1 | NF-kB neuron act | STAT1 act-1 | STAT1 inh | APP 5'UTR act | STAT3 act-2 | NFkB act 2 | STAT1 act-2
Clc1ccsc1-c1ccnc(-n2cccc2)n1 | -36 | 140* | 1.1 | 105 | -7 | 22 | 160* | 108 | 108
CN(C)S(=O)(=O)c1ccc(C(=O)NCCSc2ccc(Br)cc2)cc1 | 5 | 97 | 0.95 | 96 | 4 | -7 | x | x | x
Cc1cc(C)c2oc(-c3ccc(C)c(NC(=S)NC(=O)c4cccs4)c3)nc2c1 | -81 | 165* | 1.9 | 107 | -8 | 39 | 147* | 107 | 106
COc1ccc(CCN(Cc2cc3cccc(C)c3[nH]c2=O)C(=O)NC2CCCCC2)cc1OC | 9 | 97 | 0.45 | 95 | 5 | 7 | x | x | x
Cc1cc(C)cc(OCc2nnc(SCC(=O)OC(C)C)o2)c1 | -2 | 99 | 1.1 | 100 | 0 | 8 | x | x | x
O=C(NC(=S)Nc1ccccc1N1CCCC1)c1ccc(F)cc1 | -39 | 145* | 1.1 | 91 | 8 | -5 | 149* | 104 | 91
Cc1cccc(C2c3[nH]c4ccccc4c3CCN2C(=O)c2cn(C)c3ccccc3c2=O)n1 (stereo not drawn) | -34 | 136* | 0.84 | 98 | 2 | 16 | 118 | 101 | 92
CN1CCN(C(=S)SCc2nc(N)nc(Nc3ccc(F)cc3)n2)CC1 | 8 | 99 | 1.1 | 107 | -9 | -5 | x | x | x
COc1cc(OC)cc(C(=O)NC2=NCCS2)c1 | 9 | 93 | 1.2 | 104 | -3 | -2 | x | x | x
CCOc1cc(-c2noc(-c3cccnc3)n2)ccc1OC | 2 | 103 | 0.85 | 104 | -4 | 4 | x | x | x
CCC(C)(C(=O)NC1CCCC1)N(C(=O)c1cnccn1)c1ccccc1 (stereo not drawn) | -40 | 137* | 1 | 100 | 0 | -7 | 117 | 100 | 103
CCc1nnc(NS(=O)(=O)c2ccc(N/C=C(\C=O)c3nc4cc(Cl)ccc4o3)cc2)s1 | -52 | 149* | 1.2 | 102 | -3 | 4 | 135* | 103 | 99
CCOn1c(=O)c(-c2cc3ccccc3o2)[n+]([O-])c2ccccc21 | -56 | 154* | 1.5 | 123 | -25 | 16 | 179* | 128* | 158*
Clc1ccccc1-c1ccc(/C=N/Nc2nncc(-c3ccccc3)n2)o1 | -74 | 163* | 1.3 | 96 | 3 | -8 | 154* | 103 | 107
COc1ccc(C(=O)Cn2nnc(-c3ccccc3F)n2)cc1 | 6 | 98 | 1.6 | 102 | -2 | 25 | x | x | x
CCCNc1nc(N)nc(-c2cc(Cl)ccc2OC)n1 | -8 | 107 | 0.82 | 97 | 3 | -6 | x | x | x
CN(C(=O)COc1ccccc1C(=O)NCCc1ccccc1)c1ccccc1 | 18 | 91 | 1.3 | 100 | 0 | -1 | x | x | x
CC(=O)Nc1ccc(NC(=S)Nc2ccccc2)cc1 | 6 | 103 | 1.1 | 99 | 3 | 15 | x | x | x
CCOC(=O)Cc1cc(=O)[nH]c(/N=C(\N)Nc2ccc(C)cc2C)n1 | -37 | 136* | 1 | 90 | 11 | 10 | 114 | 98 | 89
CCOC(=O)C1(CC2CCCCO2)CCN(Cc2cc3ccccc3[nH]2)CC1 (stereo not drawn) | -49 | 144* | 1 | 81 | 19 | 14 | 136* | 104 | 95
CCn1ncc(C2=NOC(C(=O)Nc3cccc(O)c3)C2)c1C (stereo not drawn) | 4 | 103 | 0.98 | 101 | -2 | 3 | x | x | x
COc1ccc(-c2nc3c4ccccc4ccn3c2C=O)cc1 | -14 | 114 | 1.2 | 96 | 5 | 14 | x | x | x
CCCS(=O)(=O)Nc1ccc2cn[nH]c2c1 | 8 | 99 | 1.1 | 86 | 14 | -10 | x | x | x
Cc1cc(C(=O)NC(=S)Nc2ccccc2N2CCCC2)ccc1[N+](=O)[O-] | -14 | 107 | 0.97 | 104 | -4 | 1 | x | x | x
